Assays:
Transporter = Transporter (Macaca mulatta, UniProt Q7JHP9); experiment: Displacement of [3H]WIN-35428 from DAT in rhesus monkey caudate-putamen; type: tissue-based
Procedure, shortened: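 Rhesus or cynomolgus caudate-putamen membranes (4 mg original wet weight/mL) in 50 mM Tris·HCl pH 7.4, 100 mM NaCl. Incubated 2 h at 0-4 °C with 0.3 nM [3H]WIN35,428 and a range of drug concentrations. Filtered on 0.1% BSA-soaked glass fibre filters and scintillation counted. Nonspecific binding defined with 30 μM (-)-cocaine. IC50 is the mean of ≥2 experiments in different brains, each in triplicate.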

Macaca mulatta = organism: Macaca mulatta; experiment: Selectivity for rhesus monkey DAT over rhesus monkey SERT
Procedure, shortened: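 Ratio of SERT IC50 ([3H]citalopram binding) to DAT IC50 ([3H]WIN35,428 binding), both measured in monkey caudate-putamen membranes.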

[1] = target: Sodium-dependent serotonin transporter (Macaca mulatta, UniProt Q9MYX0); experiment: Displacement of [3H]citalopram from SERT in rhesus monkey caudate-putamen; type: tissue-based
Procedure, shortened: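 Caudate-putamen membranes from rhesus or cynomolgus monkey (4 mg original wet weight/mL) in 50 mM Tris·HCl pH 7.4 with 100 mM NaCl. Incubated with 1 nM [3H]citalopram and a range of test drug concentrations for 2 h at 0-4 °C. Filtered over glass fibre filters pre-soaked in 0.1% polyethyleneimine, then scintillation counted. IC50 is the mean of ≥2 independent experiments in different brains, each in triplicate.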

Chain of Transporter (Q7JHP9 whole entry): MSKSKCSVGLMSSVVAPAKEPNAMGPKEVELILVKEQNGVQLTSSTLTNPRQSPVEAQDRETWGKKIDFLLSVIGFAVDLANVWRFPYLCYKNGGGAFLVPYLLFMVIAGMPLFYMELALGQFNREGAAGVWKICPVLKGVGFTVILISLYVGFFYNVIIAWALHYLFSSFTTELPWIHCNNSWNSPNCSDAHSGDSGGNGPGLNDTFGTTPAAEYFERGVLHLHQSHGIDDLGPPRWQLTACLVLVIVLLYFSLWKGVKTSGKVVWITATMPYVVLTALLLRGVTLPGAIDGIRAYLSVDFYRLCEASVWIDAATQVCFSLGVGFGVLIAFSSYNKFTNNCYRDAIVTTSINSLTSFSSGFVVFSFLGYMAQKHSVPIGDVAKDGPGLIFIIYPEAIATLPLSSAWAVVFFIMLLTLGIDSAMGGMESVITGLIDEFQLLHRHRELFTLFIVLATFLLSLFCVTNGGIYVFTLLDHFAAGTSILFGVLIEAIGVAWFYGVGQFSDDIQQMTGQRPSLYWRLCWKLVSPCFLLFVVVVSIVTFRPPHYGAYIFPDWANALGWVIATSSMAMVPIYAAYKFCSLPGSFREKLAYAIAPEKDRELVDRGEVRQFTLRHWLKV
Chain of Sodium-dependent serotonin transporter (Q9MYX0 whole entry): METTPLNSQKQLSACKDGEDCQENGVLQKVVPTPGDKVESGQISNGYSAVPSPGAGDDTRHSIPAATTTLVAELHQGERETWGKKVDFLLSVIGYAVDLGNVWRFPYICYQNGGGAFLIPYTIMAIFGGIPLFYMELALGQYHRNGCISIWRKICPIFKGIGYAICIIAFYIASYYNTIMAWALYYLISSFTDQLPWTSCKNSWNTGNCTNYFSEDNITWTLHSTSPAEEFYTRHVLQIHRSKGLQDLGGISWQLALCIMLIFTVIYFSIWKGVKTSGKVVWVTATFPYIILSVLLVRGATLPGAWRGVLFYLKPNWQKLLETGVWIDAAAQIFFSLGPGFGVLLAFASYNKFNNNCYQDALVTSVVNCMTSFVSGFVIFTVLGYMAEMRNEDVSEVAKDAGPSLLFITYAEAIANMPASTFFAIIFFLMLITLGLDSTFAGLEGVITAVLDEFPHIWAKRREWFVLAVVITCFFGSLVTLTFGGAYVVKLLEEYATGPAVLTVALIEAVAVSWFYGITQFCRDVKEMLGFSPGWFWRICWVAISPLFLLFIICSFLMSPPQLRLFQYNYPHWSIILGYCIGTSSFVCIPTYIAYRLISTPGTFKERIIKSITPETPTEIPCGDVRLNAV

## COC(=O)[C@@H]1[C@@H]2[C@H](O)CC(C[C@@H]1c1ccc(Cl)c(Cl)c1)N2C
Transporter
  IC50: 2690 nM
Macaca mulatta
  Ratio IC50: 0.05
[1]
  IC50: 139 nM

## COC(=O)[C@@H]1[C@@H]2[C@H](O)CC(C[C@H]1c1ccc(Cl)c(Cl)c1)N2C
Transporter
  IC50: 482 nM
Macaca mulatta
  Ratio IC50: 11
[1]
  IC50: 5300 nM

## COC(=O)[C@@H]1[C@H]2[C@H](O)CC(C[C@H]1c1ccc(Cl)c(Cl)c1)N2C
Transporter
  IC50: 0.76 nM
Macaca mulatta
  Ratio IC50: 1610
[1]
  IC50: 1220 nM

## COC(=O)[C@@H]1C2CCC(C[C@H]1c1ccc(Cl)cc1)S2 (some centres not stated)
Transporter
  IC50: 11 nM
Macaca mulatta
  Ratio IC50: > 91
[1]
  IC50: 1000 nM

## COC(=O)[C@@H]1C2CCC(C[C@@H]1c1ccc(Br)cc1)S2 (some centres not stated)
Transporter
  IC50: 6 nM
Macaca mulatta
  Ratio IC50: 2.3
[1]
  IC50: 14 nM

## COC(=O)[C@@H]1C2CCC(C[C@H]1c1ccc(Cl)c(Cl)c1)S2 (some centres not stated)
Transporter
  IC50: 6.9 nM
Macaca mulatta
  Ratio IC50: 14
[1]
  IC50: 99 nM

## COC(=O)[C@@H]1C2CCC(C[C@@H]1c1ccccc1)S2 (some centres not stated)
Transporter
  IC50: 117 nM
Macaca mulatta
  Ratio IC50: > 29
[1]
  IC50: > 3000 nM

## COC(=O)[C@H]1[C@@H](c2ccc(Cl)c(Cl)c2)CC2CC[C@H]1S2
Transporter
  IC50: 2 nM
Macaca mulatta
  Ratio IC50: 1.5
[1]
  IC50: 3 nM

## COC(=O)[C@@H]1C2CCC(C[C@H]1c1ccc(Br)cc1)[S+]2[O-] (some centres not stated)
Transporter
  IC50: 14 nM
Macaca mulatta
  Ratio IC50: > 1710
[1]
  IC50: > 24000 nM

## COC(=O)[C@@H]1C2CCC(C[C@@H]1c1ccc(Cl)c(Cl)c1)O2 (some centres not stated)
Transporter
  IC50: 3.3 nM
Macaca mulatta
  Ratio IC50: 2
[1]
  IC50: 6.5 nM

## COC(=O)[C@@H]1C2CCC(C[C@@H]1c1ccc(F)c(Cl)c1)S2 (some centres not stated)
Transporter
  IC50: 6.7 nM
Macaca mulatta
  Ratio IC50: 55
[1]
  IC50: 370 nM

## COC(=O)C1=C(c2ccc(Cl)c(Cl)c2)CC2CC[C@H]1S2
Transporter
  IC50: 2.5 nM
Macaca mulatta
  Ratio IC50: 1040
[1]
  IC50: 2600 nM

## COC(=O)[C@@H]1C2CCC(C[C@H]1c1ccc(F)c(Cl)c1)[S+]2[O-] (some centres not stated)
Transporter
  IC50: 23 nM
Macaca mulatta
  Ratio IC50: > 1350
[1]
  IC50: > 31000 nM

## COC(=O)C1=C(c2ccccc2)CC2CCC1[S+]2[O-] (configuration not stated)
Transporter
  IC50: 6000 nM
Macaca mulatta
  Ratio IC50: > 1.6
[1]
  IC50: > 10000 nM

## COC(=O)[C@@H]1[C@@H]2CCC(C[C@@H]1c1ccc(Cl)c(Cl)c1)S2
Transporter
  IC50: 22 nM
Macaca mulatta
  Ratio IC50: 4
[1]
  IC50: 90 nM

## COC(=O)[C@@H]1C2CCC(C[C@@H]1c1ccc(F)cc1)S2 (some centres not stated)
Transporter
  IC50: 38 nM
Macaca mulatta
  Ratio IC50: 13
[1]
  IC50: 494 nM

## COC(=O)[C@@H]1C2CCC(C[C@H]1c1ccccc1)[S+]2[O-] (some centres not stated)
Transporter
  IC50: 1000 nM
Macaca mulatta
  Ratio IC50: 100
[1]
  IC50: 100000 nM

## COC(=O)[C@@H]1C2CCC(C[C@H]1c1ccc(Cl)c(Cl)c1)O2 (some centres not stated)
Transporter
  IC50: 3.1 nM
Macaca mulatta
  Ratio IC50: 21
[1]
  IC50: 64.5 nM

## COC(=O)[C@@H]1C2CCC(C[C@@H]1c1ccc(Cl)cc1)S2 (some centres not stated)
Transporter
  IC50: 9.6 nM
Macaca mulatta
  Ratio IC50: 3.4
[1]
  IC50: 33 nM

## COC(=O)[C@H]1[C@@H](c2ccc(Cl)c(Cl)c2)CC2CC[C@H]1N2C
Transporter
  IC50: 1.1 nM
Macaca mulatta
  Ratio IC50: 2.2
[1]
  IC50: 2.5 nM

## COC(=O)C1=C(c2ccc(Cl)c(Cl)c2)CC2CC[C@@H]1O2
Transporter
  IC50: 58 nM
Macaca mulatta
  Ratio IC50: 805
[1]
  IC50: 46700 nM

## COC(=O)C1=C(c2ccc(Cl)c(Cl)c2)CC2C[C@@H](O)[C@H]1N2C
Transporter
  IC50: 7.4 nM
[1]
  IC50: 5370 nM

## COC(=O)[C@@H]1C2CCC(C[C@@H]1c1ccc(I)cc1)S2 (some centres not stated)
Transporter
  IC50: 14 nM
Macaca mulatta
  Ratio IC50: 0.7
[1]
  IC50: 10 nM

## COC(=O)[C@@H]1C2CCC(C[C@@H]1c1ccc(Cl)c(F)c1)S2 (some centres not stated)
Transporter
  IC50: 6 nM
Macaca mulatta
  Ratio IC50: 3
[1]
  IC50: 17 nM

## COC(=O)C1=C(c2ccc(Cl)c(Cl)c2)CC2CC[C@@H]1S2
Transporter
  IC50: 5 nM
Macaca mulatta
  Ratio IC50: 800
[1]
  IC50: 4000 nM

## COC(=O)C1=C(c2ccc(Cl)cc2)CC2CCC1S2 (configuration not stated)
Transporter
  IC50: 13 nM
Macaca mulatta
  Ratio IC50: > 770
[1]
  IC50: > 10000 nM

## COC(=O)[C@@H]1C2CCC(C[C@@H]1c1ccc(Cl)c(Cl)c1)[S+]2[O-] (some centres not stated)
Transporter
  IC50: 5.3 nM
Macaca mulatta
  Ratio IC50: 23
[1]
  IC50: 120 nM

## COC(=O)C1=C(c2ccc(Cl)c(Cl)c2)CC2C[C@@H](O)[C@@H]1N2C
Transporter
  IC50: 265 nM
[1]
  IC50: 1590 nM

Source: ChEMBL document CHEMBL1144528, “Synthesis of 8-thiabicyclo[3.2.1]octanes and their binding affinity for the dopamine and serotonin transporters” (Bioorg Med Chem, 2007)
